Reference: ChEMBL document CHEMBL3232844, “Synthesis and structure activity relationships of schweinfurthin indoles” (2014)

What was measured:
Type in all cases: functional
786-0 = experiment: Cytotoxicity against human 786-0 cells
How it was run: (§1)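 Tested in a 60-cell-line human tumor panel screen; the read-out is growth inhibition, reported as GI50 for each cell line.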

BT-549 = experiment: Cytotoxicity against human BT549 cells; how it was run: as §1
[1] = Cytotoxicity against human EKVX cells; how it was run: as §1
HCC 2998 = experiment: Cytotoxicity against human HCC2998 cells; how it was run: as §1
[2] = Cytotoxicity against human OVCAR8 cells; how it was run: as §1
HL-60(TB) = experiment: Cytotoxicity against human HL-60(TB) cells
How it was run: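 Tested within the NCI 60-cell-line screen, with GI50 as the read-out. Values are the average of two independent experiments. The lowest concentration tested was 10 nM.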

[3] = Cytotoxicity against human UO31 cells
How it was run: (§2)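 Cell line run as part of the 60-cell-line screening panel; growth inhibition was reported as a GI50 for each line.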

MCF7 = experiment: Cytotoxicity against human MCF7 cells; how it was run: as §1
TK-10 = experiment: Cytotoxicity against human TK10 cells; how it was run: as §2
M14 = experiment: Cytotoxicity against human M14 cells; how it was run: as §1
SK-OV-3 = experiment: Cytotoxicity against human SKOV3 cells; how it was run: as §1
SF-295 = experiment: Cytotoxicity against human SF295 cells; how it was run: as §1
SN12C = experiment: Cytotoxicity against human SN12C cells; how it was run: as §1
MDA-MB-231 = experiment: Cytotoxicity against human MDA-MB-231 cells; how it was run: as §1
NCI-H460 = experiment: Cytotoxicity against human NCI-H460 cells; how it was run: as §1
IGROV-1 = experiment: Cytotoxicity against human IGROV1 cells; how it was run: as §1
NCI-H226 = experiment: Cytotoxicity against human NCI-H226 cells; how it was run: as §1
[4] = Cytotoxicity against human HCT15 cells; how it was run: as §1
SF-268 = experiment: Cytotoxicity against human SF268 cells; how it was run: as §1
MOLT-4 = experiment: Cytotoxicity against human MOLT4 cells; how it was run: as §1
A498 = experiment: Cytotoxicity against human A498 cells; how it was run: as §1
A549 = experiment: Cytotoxicity against human A549 cells; how it was run: as §1
T47D = experiment: Cytotoxicity against human T47D cells; how it was run: as §2
LOX IMVI = experiment: Cytotoxicity against human LOXIMVI cells; how it was run: as §1
[5] = Cytotoxicity against human OVCAR4 cells; how it was run: as §1
ACHN = experiment: Cytotoxicity against human ACHN cells; how it was run: as §1
[6] = Cytotoxicity against human OVCAR3 cells; how it was run: as §1
HCT-116 = experiment: Cytotoxicity against human HCT116 cells; how it was run: as §1
KM12 = experiment: Cytotoxicity against human KM12 cells; how it was run: as §1
RXF 393 = experiment: Cytotoxicity against human RXF393 cells; how it was run: as §1
SF-539 = experiment: Cytotoxicity against human SF539 cells; how it was run: as §1
[7] = Cytotoxicity against human NCI-ADR-RES cells; how it was run: as §1
HT-29 = experiment: Cytotoxicity against human HT-29 cells; how it was run: as §1
U-251 = experiment: Cytotoxicity against human U251 cells; how it was run: as §2
K562 = experiment: Cytotoxicity against human K562 cells; how it was run: as §1
MDA-MB-435 = experiment: Cytotoxicity against human MDA-MB-435 cells; how it was run: as §1
SK-MEL-2 = experiment: Cytotoxicity against human SK-MEL-2 cells; how it was run: as §1
NCI-H23 = experiment: Cytotoxicity against human NCI-H23 cells; how it was run: as §1
SNB-75 = experiment: Cytotoxicity against human SNB75 cells; how it was run: as §2
DU-145 = experiment: Cytotoxicity against human DU145 cells; how it was run: as §1
[8] = Cytotoxicity against human UACC257 cells; how it was run: as §2
CAKI-1 = experiment: Cytotoxicity against human Caki1 cells; how it was run: as §1
[9] = Cytotoxicity against human OVCAR5 cells; how it was run: as §1
[10] = read-out: pLC50 (the source's name) (converted)

SMILES: COc1cc(/C=C/c2cc(O)c3cc(CC=C(C)C)[nH]c3c2)cc2c1O[C@]1(C)CC[C@@H](O)C(C)(C)[C@H]1C2
- GI50 (786-0): 0.363 µM
- LC50 (concentration killing 50% of cells) (786-0): > 100 µM
- TGI (786-0; read-out: pTGI (converted)): 11 µM
- GI50 (BT-549): 3.72 µM
- CC50 (BT-549; [10]): > 100 µM
- TGI (BT-549; read-out: pTGI (converted)): 50.1 µM
- GI50 [1]: 4.79 µM
- CC50 [1, 10]: > 100 µM
- TGI ([1]; read-out: pTGI (converted)): > 100 µM
- GI50 (HCC 2998): 9.55 µM
- CC50 (HCC 2998; [10]): > 100 µM
- TGI (HCC 2998; read-out: pTGI (converted)): > 100 µM
- GI50 ([2]; OVCAR-8): > 100 µM
- CC50 ([2]; OVCAR-8, read-out: pLC50 (the source's name) (converted)): > 100 µM
- TGI ([2]; OVCAR-8, read-out: pTGI (converted)): > 100 µM
- GI50 (HL-60(TB)): 18.6 µM
- CC50 (HL-60(TB); [10]): > 100 µM
- TGI (HL-60(TB); read-out: pTGI (converted)): > 100 µM
- GI50 ([3]; UO-31): 0.479 µM
- LC50 ([3]; UO-31): > 100 µM
- TGI ([3]; UO-31, read-out: pTGI (converted)): 5.89 µM
- GI50 (MCF7): 2.45 µM
- LC50 (MCF7): > 100 µM
- TGI (MCF7; read-out: pTGI (converted)): 50.1 µM
- GI50 (TK-10): 19.1 µM
- LC50 (TK-10): > 100 µM
- TGI (TK-10; read-out: pTGI (converted)): > 100 µM
- GI50 (M14): 1.66 µM
- CC50 (M14; [10]): 63.1 µM
- TGI (M14; read-out: pTGI (converted)): 9.33 µM
- GI50 (SK-OV-3): 3.39 µM
- LC50 (SK-OV-3): > 100 µM
- TGI (SK-OV-3; read-out: pTGI (converted)): > 100 µM
- GI50 (SF-295; read-out: GI50): 0.29 µM
- GI50 (SF-295; read-out: pGI50 (converted)): 0.288 µM
- CC50 (SF-295; [10]): 51.3 µM
- TGI (SF-295; read-out: pTGI (converted)): 1.51 µM
- GI50 (SN12C): 58.9 µM
- LC50 (SN12C): > 100 µM
- TGI (SN12C; read-out: pTGI (converted)): > 100 µM
- GI50 (MDA-MB-231): 2.69 µM
- LC50 (MDA-MB-231): > 100 µM
- TGI (MDA-MB-231; read-out: pTGI (converted)): 63.1 µM
- GI50 (NCI-H460): 3.31 µM
- CC50 (NCI-H460; [10]): > 100 µM
- TGI (NCI-H460; read-out: pTGI (converted)): > 100 µM
- GI50 (IGROV-1): 5.01 µM
- CC50 (IGROV-1; [10]): > 100 µM
- TGI (IGROV-1; read-out: pTGI (converted)): > 100 µM
- GI50 (NCI-H226): 57.5 µM
- CC50 (NCI-H226; [10]): > 100 µM
- TGI (NCI-H226; read-out: pTGI (converted)): > 100 µM
- GI50 ([4]; HCT-15): 1.45 µM
- CC50 ([4]; HCT-15, read-out: pLC50 (the source's name) (converted)): > 100 µM
- TGI ([4]; HCT-15, read-out: pTGI (converted)): 17.4 µM
- GI50 (SF-268): 4.27 µM
- CC50 (SF-268; [10]): > 100 µM
- TGI (SF-268; read-out: pTGI (converted)): > 100 µM
- GI50 (MOLT-4): 0.813 µM
- CC50 (MOLT-4; [10]): > 100 µM
- TGI (MOLT-4; read-out: pTGI (converted)): > 100 µM
- GI50 (A498): 1.02 µM
- CC50 (A498; [10]): > 100 µM
- TGI (A498; read-out: pTGI (converted)): 22.9 µM
- GI50 (A549): 6.31 µM
- CC50 (A549; [10]): > 100 µM
- TGI (A549; read-out: pTGI (converted)): > 100 µM
- GI50 (T47D): 29.5 µM
- CC50 (T47D; [10]): > 100 µM
- TGI (T47D; read-out: pTGI (converted)): > 100 µM
- GI50 (LOX IMVI): 2.82 µM
- CC50 (LOX IMVI; [10]): > 100 µM
- TGI (LOX IMVI; read-out: pTGI (converted)): 75.9 µM
- GI50 ([5]; OVCAR-4): 28.8 µM
- CC50 ([5]; OVCAR-4, read-out: pLC50 (the source's name) (converted)): > 100 µM
- TGI ([5]; OVCAR-4, read-out: pTGI (converted)): > 100 µM
- GI50 (ACHN): 7.08 µM
- LC50 (concentration killing 50% of cells) (ACHN): > 100 µM
- TGI (ACHN; read-out: pTGI (converted)): > 100 µM
- GI50 ([6]; OVCAR-3): 43.7 µM
- CC50 ([6]; OVCAR-3, read-out: pLC50 (the source's name) (converted)): > 100 µM
- TGI ([6]; OVCAR-3, read-out: pTGI (converted)): > 100 µM
- GI50 (HCT-116): 2.34 µM
- CC50 (HCT-116; [10]): > 100 µM
- TGI (HCT-116; read-out: pTGI (converted)): > 100 µM
- GI50 (KM12): 2.04 µM
- CC50 (KM12; [10]): 74.1 µM
- TGI (KM12; read-out: pTGI (converted)): 10.5 µM
- GI50 (RXF 393): 0.0832 µM
- LC50 (RXF 393): 11.2 µM
- TGI (RXF 393; read-out: pTGI (converted)): 0.447 µM
- GI50 (SF-539): 0.324 µM
- CC50 (SF-539; [10]): 83.2 µM
- TGI (SF-539; read-out: pTGI (converted)): 2.75 µM
- GI50 [7]: 64.6 µM
- CC50 [7, 10]: > 100 µM
- TGI ([7]; read-out: pTGI (converted)): > 100 µM
- GI50 (HT-29): 2.63 µM
- CC50 (HT-29; [10]): 79.4 µM
- TGI (HT-29; read-out: pTGI (converted)): 18.6 µM
- GI50 (U-251): 0.603 µM
- CC50 (U-251; [10]): > 100 µM
- TGI (U-251; read-out: pTGI (converted)): > 100 µM
- GI50 (K562): 2.04 µM
- CC50 (K562; [10]): > 100 µM
- TGI (K562; read-out: pTGI (converted)): > 100 µM
- GI50 (MDA-MB-435): 3.8 µM
- CC50 (MDA-MB-435; [10]): > 100 µM
- TGI (MDA-MB-435; read-out: pTGI (converted)): > 100 µM
- GI50 (SK-MEL-2): 1.95 µM
- CC50 (SK-MEL-2; [10]): > 100 µM
- TGI (SK-MEL-2; read-out: pTGI (converted)): > 100 µM
- GI50 (NCI-H23): 6.31 µM
- CC50 (NCI-H23; [10]): > 100 µM
- TGI (NCI-H23; read-out: pTGI (converted)): > 100 µM
- GI50 (SNB-75): 0.49 µM
- CC50 (SNB-75; [10]): > 100 µM
- TGI (SNB-75; read-out: pTGI (converted)): > 100 µM
- GI50 (DU-145): 8.13 µM
- LC50 (50% lethal concentration) (DU-145): > 100 µM
- TGI (DU-145; read-out: pTGI (converted)): > 100 µM
- GI50 ([8]; UACC-257): 12 µM
- CC50 ([8]; UACC-257, read-out: pLC50 (the source's name) (converted)): > 100 µM
- TGI ([8]; UACC-257, read-out: pTGI (converted)): 81.3 µM
- GI50 (CAKI-1): 4.07 µM
- LC50 (CAKI-1): > 100 µM
- TGI (CAKI-1; read-out: pTGI (converted)): 93.3 µM
- GI50 ([9]; OVCAR-5): 25.7 µM
- CC50 ([9]; OVCAR-5, read-out: pLC50 (the source's name) (converted)): > 100 µM
- TGI ([9]; OVCAR-5, read-out: pTGI (converted)): > 100 µM
